XiGFP reactiv – activators of inactive X chromosome reactivation, primary screen, imaging, XiGFP fibroblasts, GFP high-content imaging, set 2 | 0.055% of 360,000 active | XiGFP mouse fibroblasts, % GFP-positive cells imaging, 3 d; cells co-treated with 5-aza-dC sensitizer; scaled so ellipticine positive control = 100% | activation, % at 7.58 µM;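 active means mean normalized replicate activation at least 10% and every replicate at or above 10%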;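 further: 0% = median of on-plate neutral control wells and 100% = ellipticine 6 µM median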
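Material: SV40-immortalized XiGFP fibroblast cells, line 68-5-11 | Buffer or medium: DMEM containing 5-aza-dC | Dosing: One concentration, pinned | Times: 3 d treatment, 15 min room-temperature fixation | Controls: Ellipticine 6 µM positive control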
NSD2 inh – NSD2 histone methyltransferase inhibitors, primary screen, biochemical, AlphaScreen, single concentration, set 2; NSD2 peptide methylation, 120 min; AID 743445, 2014; inhibition, % at 12.5 µM; Histone-lysine N-methyltransferase NSD2 (Homo sapiens), O96028; 0.54% of 310,000 active; in the data active means inhibition above about 50%
SR-BI HDL uptake – inhibitors of SR-BI mediated HDL lipid uptake, primary screen, ldlA[mSR-BI] cells, fluorescence, single point; Scavenger receptor class B member 1 (Mus musculus), Q61009; ldlA[mSR-BI] CHO cells, DiI-HDL uptake fluorescence, 3 h; inhibition, % at 12.5 µM; 0.96% of 320,000 active; AID 488896, 2010;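 active means mean replicate inhibition of at least 70% and a set share of replicates each scoring 70 or more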;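 further: 0% = median of neutral control wells and 100% = median of positive control wells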
SR-BI uptake up – activators of SR-BI mediated DiI-HDL uptake, primary screen, ldlA[mSR-BI] CHO cells, DiI fluorescence | 3 h; 100 = double the neutral-control signal | AID 504775, 2011 | activation, % at 12.5 µM | 0.096% of 320,000 active;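 active means mean replicate activation of at least 60% and every replicate at or above 60%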;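 further: 0% = median plate neutral-control signal and 100% = twice that signal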
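Test system: SR-BI-overexpressing, LDLR-lacking CHO cells; Also added: labelled HDL, 10 µg/mL; Measured by: bottom-read cell fluorescence after medium removal, ex 550/em 595 nm; Timing: 3 h uptake period with compound, 37 °C; Buffer or medium: F12, 0.5% BSA, 25 mM HEPES; Doses: single compound concentration, delivered by pin transfer.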
ARNT TACC3 PPI – disruptors of ARNT/TACC3 protein interaction, primary screen, biochemical, AlphaScreen, single concentration; Transforming acidic coiled-coil-containing protein 3 (Homo sapiens), Q9Y6A5; AlphaScreen His-ARNT PAS-B/GST-TACC3 binding, luminescence; TACC3 fragment carries E629A point mutation; inhibition, % at 9.99 µM; 0.66% of 390,000 active; AID 623870, 2012;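 active means mean inhibition of replicates at least 50% and at least half of replicates each reaching 50%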;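 further: 0% = complete ARNT plus TACC3 wells and 100% = ARNT alone without TACC3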
HGIII-sPLA2 inh – human group III sPLA2 inhibitors, primary screen, biochemical, QFRET, BODIPY PC-A2 liposome substrate; inhibition, % at 12.2 µM; 0.56% of 370,000 active; Group 3 secretory phospholipase A2 (Homo sapiens), Q9NZ20; QFRET BODIPY PC-A2 liposome hydrolysis, fluorescence;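 active means inhibition above mean plus 3 SD of compounds lying within the high and low control bounds, cut at about 19% in these data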;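 further: 0% = median of test compound wells and 100% = no enzyme DMSO wells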
ARNT Alpha ctr-1 – AlphaScreen signal interference compounds, dose response, artefact control for ARNT-TACC3 interaction inhibitor project, biochemical, luminescence, cherry-pick; 50% of 1,200 active; AC50, µM (titrated, usually from 68 µM), for inactives: at the top dose activity change, negative = signal decrease; His-ARNT PASB-GST AlphaScreen artifact counter-screen; AID 651705, 2012; shares compounds with ARNT TACC3 PPI;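 active means every separate test run was called active for a drop in luminescence, with AC50 within twice the top valid dose, actives reach about 71 µM in these data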
ARNT Alpha ctr-2 – AlphaScreen signal interference by compounds, dose response, artefact control for ARNT/TACC3 disruptor project, biochemical, dual-tagged ARNT, dry powder | shares compounds with ARNT TACC3 PPI | AC50, µM | Dual-tagged His-ARNT PASB-GST AlphaScreen artifact counter-screen | 70% of 45 active;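 active means luminescence drop, with half-maximal potency fitted within twice the sample's top valid dose, cut at about 70 µM in these data; inactive means the rest, including signal moving the wrong way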
An asterisk follows results filed as active; [ ] = another dose, or the depositor's remark. Rows were chosen to be rich in hits. Some 2% of all compounds tested hit in one or more screens of this group.

For COc1cc(/C=N/N(CCO)C2=NS(=O)(=O)c3ccccc32)cc(OC)c1OC the results were XiGFP reactiv 0, NSD2 inh -3, SR-BI HDL uptake 0, SR-BI uptake up 0, ARNT TACC3 PPI 41*, HGIII-sPLA2 inh -7 and ARNT Alpha ctr-1 -40%.
Screening OCCN(Cc1cccnc1)Cc1ccccn1 returned XiGFP reactiv 0, NSD2 inh 1, SR-BI HDL uptake -4, SR-BI uptake up 4, ARNT TACC3 PPI 70*, HGIII-sPLA2 inh 4 and ARNT Alpha ctr-1 15µM*.
O=[N+]([O-])c1ccc(Cl)cc1C=NNc1ccccn1 was read as XiGFP reactiv 0, NSD2 inh 2, SR-BI HDL uptake 0, SR-BI uptake up 0, ARNT TACC3 PPI -3 and HGIII-sPLA2 inh -1.
For CC(=O)c1cccc(NC(=O)N2CCCC2C(=O)NCc2ccccc2)c1 (configuration not stated) the results were NSD2 inh 7, SR-BI HDL uptake -23, SR-BI uptake up 23, ARNT TACC3 PPI 21*, HGIII-sPLA2 inh 10 and ARNT Alpha ctr-1 7%.
CN(C)C(=O)c1cccc(-c2ccc3c(c2)[C@@H]2[C@@H](CCN2C(=O)c2cccnc2)[C@@H](CO)N3)c1 was read as XiGFP reactiv 0, ARNT TACC3 PPI 65* and ARNT Alpha ctr-1 -10%[42 µM].
`CCOC(=O)c1[nH]c2ccc(C)cc2c1NC(=O)CN1CCCCC1` gave NSD2 inh 3, SR-BI HDL uptake 4, SR-BI uptake up -4, ARNT TACC3 PPI 5 and HGIII-sPLA2 inh 5.
`O=C(Nc1c2c(nn1-c1ccccc1)CS(=O)C2)c1ccc(S(=O)(=O)N2CCOCC2)cc1` (configuration not stated) gave XiGFP reactiv 0, SR-BI HDL uptake -32, SR-BI uptake up 32, ARNT TACC3 PPI 7 and HGIII-sPLA2 inh -1.
Screening Cc1ccc(CNc2nc(-c3ccccn3)nnc2-c2ccccc2)cc1 returned ARNT Alpha ctr-1 1.5µM*.
For CC(=O)c1cccc(N=Nc2c(C)[nH]c3ccccc23)c1 the results were XiGFP reactiv 0, NSD2 inh 4, SR-BI HDL uptake 28, SR-BI uptake up -28, ARNT TACC3 PPI 1 and HGIII-sPLA2 inh -2.
Screening CC(C)[C@H](NC(=O)c1ccccc1)C(=O)OCC(=O)c1ccc2c(c1)NC(=O)CO2 returned NSD2 inh 0, SR-BI HDL uptake 10, SR-BI uptake up -10, ARNT TACC3 PPI 1 and HGIII-sPLA2 inh -13.
`c1ccc2c(c1)C1=NCCN1c1ccccc1-2` gave XiGFP reactiv 0, NSD2 inh 3 and HGIII-sPLA2 inh 4.
Screening COc1ccc(-c2ccc([C@H]3[C@H](C#N)N(C(=O)C4CC4)[C@H]3CO)cc2)cc1 returned XiGFP reactiv 0 and ARNT TACC3 PPI 24.

Bioassay records: PubChem BioAssay, several laboratories
